Measurements taken from ChEMBL document CHEMBL5724801, “EUbOPEN Chemogenomics Library - Multiplex” (2024).
Several values for one entry are separate records, joined by “and”; a condition that tells them apart may be missing. Identical values can stand only once.

Test system: HEK-293T
Experiment: Multiplex assay against HEK293T
Format: toxicity, cell-based
Conditions: human
Procedure, shortened: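 Imaging took place on a CQ1 microscope at 37°C and 5% CO2 once compound had been added to live cells stained at seeding with Hoechst33342, BioTracker Green Microtubule Cytoskeleton Dye, MitoTracker Red and Annexin V Alexa Fluor 680. CellPathfinder machine-learning gating classed cells as Hoechst high-intensity objects or normal cells, classed normal cells as having healthy, pyknosed or fragmented nuclei, and classed pyknosed cells as mitotic or apoptotic. Tubulin, mitochondrial-mass and membrane-permeability phenotypes are per cents of the healthy-nucleus cells.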

[1] = 12 h, 1 µM, compound concentration 1 uM
[2] = 12 h, 10 µM, compound concentration 10 uM
[3] = 24 h, 1 µM, compound concentration 1 uM
[4] = 24 h, 10 µM, compound concentration 10 uM
[5] = 48 h, 1 µM, compound concentration 1 uM
[6] = 48 h, 10 µM, compound concentration 10 uM

CC(C)COc1ccc(CNC(=O)N(Cc2ccc(F)cc2)C2CCN(C)CC2)cc1 [PIMAVANSERIN]
Population Apoptotic (%) [1]: 39% and 54%
Population Fragmented Nuclei (%) [1]: 5% and 7%
Population Healthy Nuclei (%) [1]: 82% and 74%
Population Hoechst High Intensity Objects (%) [1]: 6% and 11%
Population Membrane Permeable-Phenotype (%) [1]: 0%
Population Mitochondria Different-Phenotype (%) [1]: 50% and 68%
Population Mitotic Cells (%) [1]: 60% and 46%
Population Normal (%) [1]: 93% and 88%
Population Pyknosed Nuclei (%) [1]: 11% and 18%
Population Tubulin-Different-Phenotype (%) [1]: 49% and 35%
Total Cell Count [1]: 430 and 311
Population Apoptotic (%) [2]: 62% and 79%
Population Fragmented Nuclei (%) [2]: 10% and 7%
Population Healthy Nuclei (%) [2]: 60% and 64%
Population Hoechst High Intensity Objects (%) [2]: 19% and 25%
Population Membrane Permeable-Phenotype (%) [2]: 0%
Population Mitochondria Different-Phenotype (%) [2]: 89% and 87%
Population Mitotic Cells (%) [2]: 37% and 20%
Population Normal (%) [2]: 80% and 74%
Population Pyknosed Nuclei (%) [2]: 28% and 27%
Population Tubulin-Different-Phenotype (%) [2]: 81% and 66%
Total Cell Count [2]: 285 and 237
Population Apoptotic (%) [3]: 33% and 48%
Population Fragmented Nuclei (%) [3]: 9% and 4%
Population Healthy Nuclei (%) [3]: 77% and 82%
Population Hoechst High Intensity Objects (%) [3]: 6% and 8%
Population Membrane Permeable-Phenotype (%) [3]: 2% and 0%
Population Mitochondria Different-Phenotype (%) [3]: 42% and 55%
Population Mitotic Cells (%) [3]: 66% and 51%
Population Normal (%) [3]: 93% and 91%
Population Pyknosed Nuclei (%) [3]: 13% and 12%
Population Tubulin-Different-Phenotype (%) [3]: 40% and 30%
Total Cell Count [3]: 553 and 394
Population Apoptotic (%) [4]: 81% and 84%
Population Fragmented Nuclei (%) [4]: 10% and 12%
Population Healthy Nuclei (%) [4]: 57% and 54%
Population Hoechst High Intensity Objects (%) [4]: 27% and 34%
Population Membrane Permeable-Phenotype (%) [4]: 0%
Population Mitochondria Different-Phenotype (%) [4]: 94% and 100%
Population Mitotic Cells (%) [4]: 18% and 15%
Population Normal (%) [4]: 72% and 65%
Population Pyknosed Nuclei (%) [4]: 31% and 32%
Population Tubulin-Different-Phenotype (%) [4]: 77% and 69%
Total Cell Count [4]: 285 and 215
Population Apoptotic (%) [5]: 27% and 48%
Population Fragmented Nuclei (%) [5]: 13% and 9%
Population Healthy Nuclei (%) [5]: 77% and 84%
Population Hoechst High Intensity Objects (%) [5]: 5%
Population Membrane Permeable-Phenotype (%) [5]: 1% and 0%
Population Mitochondria Different-Phenotype (%) [5]: 31% and 33%
Population Mitotic Cells (%) [5]: 72% and 51%
Population Normal (%) [5]: 94%
Population Pyknosed Nuclei (%) [5]: 8% and 6%
Population Tubulin-Different-Phenotype (%) [5]: 33% and 21%
Total Cell Count [5]: 869 and 601
Population Apoptotic (%) [6]: 75% and 61%
Population Fragmented Nuclei (%) [6]: 29% and 31%
Population Healthy Nuclei (%) [6]: 30%
Population Hoechst High Intensity Objects (%) [6]: 52% and 60%
Population Membrane Permeable-Phenotype (%) [6]: 0%
Population Mitochondria Different-Phenotype (%) [6]: 88% and 92%
Population Mitotic Cells (%) [6]: 24% and 38%
Population Normal (%) [6]: 47% and 40%
Population Pyknosed Nuclei (%) [6]: 40% and 37%
Population Tubulin-Different-Phenotype (%) [6]: 58% and 64%
Total Cell Count [6]: 235 and 205

CN(C)Cc1cccc(NC(=C2C(=O)Nc3cc(C(N)=O)ccc32)c2ccccc2)c1
Population Apoptotic (%) [1]: 11.04% and 8.47%
Population Fragmented Nuclei (%) [1]: 2.49% and 2.04%
Population Hoechst High Intensity Objects (%) [1]: 0.28% and 0%
Population Membrane Permeable-Phenotype (%) [1]: 0.51% and 7.69%
Population Mitochondria Different-Phenotype (%) [1]: 22.73% and 15.38%
Population Mitotic Cells (%) [1]: 88.96% and 91.53%
Population Normal (%) [1]: 99.72% and 100%
Population Pyknosed Nuclei (%) [1]: 42.66% and 80.27%
Total Cell Count [1]: 362 and 147
Population Apoptotic (%) [2]: 15.53% and 28.8%
Population Fragmented Nuclei (%) [2]: 3.04% and 4.44%
Population Healthy Nuclei (%) [2]: 56.2% and 26.11%
Population Hoechst High Intensity Objects (%) [2]: 0.25% and 0%
Population Membrane Permeable-Phenotype (%) [2]: 0.45% and 2.13%
Population Mitochondria Different-Phenotype (%) [2]: 20.72% and 17.02%
Population Mitotic Cells (%) [2]: 84.47% and 71.2%
Population Normal (%) [2]: 99.75% and 100%
Population Pyknosed Nuclei (%) [2]: 40.76% and 69.44%
Population Tubulin-Different-Phenotype (%) [2]: 14.86% and 40.43%
Total Cell Count [2]: 396 and 180
Population Apoptotic (%) [3]: 13.33% and 15.56%
Population Fragmented Nuclei (%) [3]: 0.9% and 4.61%
Population Healthy Nuclei (%) [3]: 77.6% and 36.18%
Population Hoechst High Intensity Objects (%) [3]: 0.18% and 0.65%
Population Membrane Permeable-Phenotype (%) [3]: 1.39% and 1.82%
Population Mitochondria Different-Phenotype (%) [3]: 9.47% and 14.55%
Population Mitotic Cells (%) [3]: 86.67% and 84.44%
Population Normal (%) [3]: 99.82% and 99.35%
Population Pyknosed Nuclei (%) [3]: 21.51% and 59.21%
Population Tubulin-Different-Phenotype (%) [3]: 13.16% and 7.27%
Population Apoptotic (%) [4]: 26.06% and 39.09%
Population Fragmented Nuclei (%) [4]: 1.76% and 3.57%
Population Healthy Nuclei (%) [4]: 66.02% and 40.31%
Population Hoechst High Intensity Objects (%) [4]: 0.19% and 0%
Population Membrane Permeable-Phenotype (%) [4]: 0.89% and 0%
Population Mitochondria Different-Phenotype (%) [4]: 22.78% and 25.32%
Population Mitotic Cells (%) [4]: 73.94% and 60.91%
Population Normal (%) [4]: 99.81% and 100%
Population Pyknosed Nuclei (%) [4]: 32.23% and 56.12%
Population Tubulin-Different-Phenotype (%) [4]: 32.25% and 18.99%
Total Cell Count [4]: 513 and 196
Population Apoptotic (%) [5]: 10.07% and 19.05%
Population Fragmented Nuclei (%) [5]: 1.84% and 0.58%
Population Healthy Nuclei (%) [5]: 85.36% and 62.57%
Population Hoechst High Intensity Objects (%) [5]: 0%
Population Membrane Permeable-Phenotype (%) [5]: 5.39% and 0.93%
Population Mitochondria Different-Phenotype (%) [5]: 17.15% and 29.91%
Population Mitotic Cells (%) [5]: 89.93% and 80.95%
Population Normal (%) [5]: 100%
Population Pyknosed Nuclei (%) [5]: 12.8% and 36.84%
Population Apoptotic (%) [6]: 19.7% and 35.71%
Population Fragmented Nuclei (%) [6]: 2.75% and 2.37%
Population Healthy Nuclei (%) [6]: 80.73% and 58.89%
Population Hoechst High Intensity Objects (%) [6]: 0.12% and 0.39%
Population Membrane Permeable-Phenotype (%) [6]: 4.19% and 2.01%
Population Mitochondria Different-Phenotype (%) [6]: 43.1% and 38.26%
Population Mitotic Cells (%) [6]: 80.3% and 64.29%
Population Normal (%) [6]: 99.88% and 99.61%
Population Pyknosed Nuclei (%) [6]: 16.52% and 38.74%
